# Compound activity as filed in PubChem.
# Rows were chosen to be rich in hits. Some 4.1% of all compounds tested hit in one or more screens of this group.
# KCC2 mod – modulators of human KCC2 chloride dependent transport. Q9H2X9. KCC2 cells, thallium flux FluoZin-2 fluorescence. B-score of Tl+ flux slope (higher = more flux/activation; lower = inhibition) at 10 µM. actives 2.2% (n = 190,000). AID 1456;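 active means thallium flux slope and its plate-corrected score both differing from the plate sample mean at a set confidence after two filtering rounds, in either direction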;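 further: slope of fluorescence scaled to starting intensity during 10 to 20 s after thallium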
# KCNK3 inh – human KCNK3 channel inhibition, primary screen | B-score at 10 µM | O14649 | CHO-KCNK3 thallium flux, FluxOR fluorescence; stronger effect = lower value | actives 0.84% (n = 340,000);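 active means B-score under library mean minus 4 SD, starting fluorescence ratio at most library mean plus 5 SD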;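 further: more negative B-score means stronger inhibition of thallium flux through KCNK3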
# Target sequence (O14649 whole entry, looked up): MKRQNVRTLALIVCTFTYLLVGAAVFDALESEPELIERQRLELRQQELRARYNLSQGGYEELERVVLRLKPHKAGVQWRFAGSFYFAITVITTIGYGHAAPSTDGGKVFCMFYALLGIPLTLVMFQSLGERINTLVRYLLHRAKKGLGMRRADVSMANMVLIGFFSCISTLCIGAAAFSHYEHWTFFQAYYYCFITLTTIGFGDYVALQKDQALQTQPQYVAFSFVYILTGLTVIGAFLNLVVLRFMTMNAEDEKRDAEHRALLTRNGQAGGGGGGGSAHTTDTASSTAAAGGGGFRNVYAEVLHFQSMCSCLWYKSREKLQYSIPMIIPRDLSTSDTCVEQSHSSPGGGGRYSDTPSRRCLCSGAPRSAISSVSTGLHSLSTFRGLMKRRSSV
# hERG protect – compounds protecting human hERG from proarrhythmic drug block | Q12809 | CHO-hERG, FluxOR thallium flux, dofetilide IC70 present | activation (rescue from dofetilide block), less the hit threshold, % at 10 µM | actives 0.51% (n = 310,000);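 active means activation above the mean of controls blocked by dofetilide plus 5 SD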;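 further: thallium influx through hERG after potassium depolarization seen as dye fluorescence rise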
# KCNQ1 block – human KCNQ1 channel inhibition. CHO-K1 KCNQ1, FluxOR thallium flux fluorescence; stronger effect = higher value. B-score at 10 µM. actives 1.3% (n = 310,000). AID 2642;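 active means compounds whose thallium flux B-score, printed positive for inhibition, exceeds three library SD while starting fluorescence stays within three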;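 further: channel opened by potassium depolarization with thallium stimulus after 20 min compound exposure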
# KCNQ1 act – potentiates or activates the human KCNQ1 potassium channel; AID 2648; P51787; CHO-K1 KCNQ1, thallium flux FluxOR fluorescence; stronger effect = higher value; B-score at 10 µM; actives 0.35% (n = 310,000);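 active means fluorescence ratio B-score, a plate-corrected score, at least three library SD, with initial intensity B-score within 5 SD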
#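 Test system: CHO-K1 cells stably expressing KCNQ1 / Medium: assay buffer / Also added: depolarizing K+/Tl+ stimulus, K2SO4 and Tl2SO4 each 12.5 mM in 5x stock / Incubation: 90 min dye loading and 20 min compound exposure, both at room temperature / Signal: thallium influx via FluxOR fluorescence, kinetic imaging / Evaluation: B score of baseline-normalized fluorescence ratio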
# KCNK9 block – human KCNK9 channel inhibition. actives 1.2% (n = 310,000). AID 488922. B-score at 10 µM. Q9NPC2. HEK293 KCNK9, FluxOR thallium flux fluorescence; stronger effect = lower value;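 active means ratio B-score over 3 SD below the library mean, with starting fluorescence within 5 SD of its mean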;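 further: negative B-score means less thallium flux so channel inhibition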
# Target sequence (Q9NPC2 whole entry, looked up): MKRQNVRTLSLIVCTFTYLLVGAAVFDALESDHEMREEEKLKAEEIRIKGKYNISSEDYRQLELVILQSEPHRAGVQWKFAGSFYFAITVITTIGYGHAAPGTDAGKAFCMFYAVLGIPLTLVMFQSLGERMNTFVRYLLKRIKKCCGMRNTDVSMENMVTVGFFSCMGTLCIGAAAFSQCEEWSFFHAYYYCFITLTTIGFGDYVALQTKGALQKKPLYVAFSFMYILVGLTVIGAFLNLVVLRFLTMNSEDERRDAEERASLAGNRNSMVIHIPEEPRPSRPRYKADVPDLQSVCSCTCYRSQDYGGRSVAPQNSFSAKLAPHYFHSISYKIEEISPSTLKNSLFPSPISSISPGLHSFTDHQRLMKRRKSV
# KCC2 sec1 – confirmation of human KCC2 transport modulators; AID 1713; HEK293-KCC2, thallium flux, FluoZin2 fluorescence; stronger effect = higher value; normalised thallium flux (F/F0 slope) at 10 µM; shares compounds with KCC2 mod; actives 15% (n = 3,700);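 active means thallium flux slope above the same plate's solvent-only control mean plus 3 SD; inconclusive means the two replicate wells disagree; inactive means no significant difference from solvent-only control wells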
# KCC2 bumet counter – thallium flux persisting under bumetanide in KCC2 cells, counter-screen secondary assay. shares compounds with KCC2 mod. HEK293-KCC2 + bumetanide/ouabain, thallium flux FluoZin2; stronger effect = higher value. normalized thallium flux at 10 µM. actives 49% (n = 3,700);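 active means thallium entry rate above the same plate's blocked-transporter control wells by more than 3 SD; inconclusive means the two repeat wells disagree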;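 further: raw slope of fluorescence over initial fluorescence between 10 and 20 s after thallium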
# KCC2 sec2 – KCC2 (human) modulation, second secondary assay. normalized thallium flux at 10 µM. actives 23% (n = 3,700). HEK293-KCC2, thallium flux FluoZin2 fluorescence; actives lie on both sides; F/F0 rise rate, 10–20 s post-thallium. AID 1715. shares compounds with KCC2 mod;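 active means thallium flux slope more than 3 SD above or below the plate's solvent-only control mean, mostly below; inconclusive means the two repeat wells disagreed; inactive means no significant shift from solvent-only controls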;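 further: raw slope with 0.1% DMSO as baseline and bumetanide as block control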
# HEK293 Tl flux – parental HEK flux effect, counter-screen; shares compounds with KCC2 mod; HEK293 parental cells, thallium flux FluoZin2, ouabain; baseline-ratio fluorescence slope, 10–20 s after thallium; thallium flux rate (normalised fluorescence) at 10 µM; actives 46% (n = 3,700); AID 1716;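 active means thallium flux rate significantly above the same plate's solvent-only control wells, beyond their mean plus 3 SD; inconclusive means the two replicate wells gave conflicting results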
# KCC2 ouabain – confirmation of human KCC2 modulators with ouabain; shares compounds with KCC2 mod; HEK293-KCC2, thallium flux FluoZin2 fluorescence; bidirectional: low = inhibitor, high = activator; raw Tl+ flux slope (below DMSO = inhibition, above = activation) at 10 µM; actives 48% (n = 3,700);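 active means thallium flux slope beyond 3 SD from same-plate DMSO control mean in most replicates, usually higher, sometimes lower; inconclusive means repeat tests gave conflicting results; inactive means no significant difference from controls in most replicates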;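 further: slope of initial-normalized fluorescence between seconds 10 and 20 after thallium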
# HEK293 Tl flux2 – acts in parental HEK cells, second KCC2 counter-screen. shares compounds with KCC2 mod. HEK293 parental, thallium flux FluoZin-2 fluorescence slope. thallium flux slope at 10 µM. actives 33% (n = 3,700). AID 1718;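 active means thallium flux slope above the same plate's solvent-control mean plus 3 SD in both duplicate wells; inconclusive means duplicate wells that disagreed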;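 further: run without ouabain in cells lacking the KCC2 cotransporter; slope of fluorescence scaled to its starting value between 10 and 20 s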
# The depositor's hits bear a star; i = inactive; ? = inconclusive; · = not tested or not shown.
SMILES,KCC2 mod,KCNK3 inh,hERG protect,KCNQ1 block,KCNQ1 act,KCNK9 block,KCC2 sec1,KCC2 bumet counter,KCC2 sec2,HEK293 Tl flux,KCC2 ouabain,HEK293 Tl flux2
CCC(C)n1c(SCC(=O)NC(=O)c2cccn2C)nc2ccccc2c1=O (configuration not stated),21.9*,i,-9.3,i,i,i,0.0159*,0.0964*,0.0372,0.0372*,0.0424*,0.0166*
COc1cc(OC)cc(C(=O)Nc2c(C)nn(-c3ccccc3)c2C)c1,-0.899,i,-8.0,i,i,i,·,·,·,·,·,·
O=CN1CCN(C=O)C(O)C1O (configuration not stated),·,i,·,·,·,·,·,·,·,·,·,·
O=C(NCC(c1cccs1)N1CCOCC1)c1ccccc1NS(=O)(=O)c1ccc(Cl)c([N+](=O)[O-])c1 (configuration not stated),-3.6*,i,-12.7,13*,i,i,0.00697,0.00481,0.0265*,0.00608*,0.0162*,?
Fc1ccc(-c2ccc3c(c2)C2CC3CCN2)cc1 (configuration not stated),·,i,·,·,·,·,·,·,·,·,·,·
COc1ccc(CN2CCN(C(=O)c3ccccc3C(=O)c3ccccc3)CC2)cc1OC,·,i,·,·,·,·,·,·,·,·,·,·
[O-][n+]1cccc2c(Br)cc(Br)c(O)c21,29.3*,i,-12.2,i,i,i,0.00707,0.0726*,0.0473*,0.0466*,0.0635*,0.0343*
COc1ccccc1NC(=O)CCNS(=O)(=O)c1ccc2c(c1)CCN2C(C)=O,·,i,-5.8,i,i,i,·,·,·,·,·,·
O=C(NCc1ccc2c(c1)OCO2)c1ccc(COc2cccc(Cl)c2)o1,-6.92*,i,-9.0,i,i,i,0.00789,0.00484,0.0351,0.004,?,0.0124
O=C(C[C@H]1C/C=C\C[C@@H](Cc2ccc(F)cc2)C(=O)OC[C@H]2CCCN2C1=O)NCCO,·,i,·,·,·,·,·,·,·,·,·,·
N#Cc1nc(COc2ccccc2Cl)oc1NCc1cccnc1,-2.99*,i,-14.2,i,i,i,0.00699,0.00611,0.0302,0.00711,0.0215*,0.0092
CC(C)(C)Nc1nc(OCC(F)(F)F)nc(OCC(F)(F)F)n1,-2.76*,i,-9.6,i,i,i,0.00756,0.00695,0.0263,0.00672,0.0149*,0.0101
CCSc1nnc(NC(=O)c2ccc3ccccc3n2)s1,36.1*,i,-6.9,i,i,i,0.0321*,0.117*,0.035,0.088*,0.0725*,0.0178*
CC(C)(CCC(=S)N1CCOCC1)c1ccccc1,·,i,·,·,·,·,·,·,·,·,·,·
CC1OC(c2ccccc2)OC2COC(c3ccccc3)OC12 (configuration not stated),·,i,·,·,·,·,·,·,·,·,·,·
Cc1cccc(Cc2cnc(N3C(=N)SC(C)C3=O)s2)c1 (configuration not stated),6.03*,i,-7.5,i,i,i,0.0166*,0.0684*,0.0348,0.0291*,0.0404*,0.0139*
COC(=O)C(NC(C)=O)(Nc1sc2c(c1C(N)=O)CCCC2)C(F)(F)F (configuration not stated),·,i,-13.1,i,i,i,0.00817,0.00587,0.0294,0.0069,0.02,0.00975
S=C(Nc1ccccc1)Nc1ccccc1-n1cccc1,8.47*,i,-9.1,i,i,i,0.0138*,0.0501*,0.0387,0.0174*,?,0.0159*
O=C(CSc1cccc2cccnc12)N1CCCC1,21.6*,i,-4.6,i,i,i,0.0056,0.0325*,0.0292,0.0256*,0.0366*,0.0158*
COc1ccc(/C(C)=N/NC(=S)NCCc2ccccc2)cc1,7.73*,i,-8.8,i,i,i,0.0105,0.0162*,0.0304,0.021*,?,?
COc1ccc(CCN(C)C(=O)c2cc(-c3ccccc3)nc3ccc(C)cc23)cc1OC,·,i,-18.0,i,i,i,·,·,·,·,·,·
N#CC1=C(N)Oc2ccc3ccc(O)cc3c2C1c1cccnc1 (configuration not stated),-0.376,i,-3.8,i,i,i,·,·,·,·,·,·
c1ccc(OCCN2CCNCC2)cc1,·,i,·,·,·,·,·,·,·,·,·,·
COc1cc(-c2nc(CN3CCN(c4ncccn4)CC3)c(C)o2)ccc1F,-3.04*,i,-10.6,i,i,i,0.00592,0.0043,0.0316,?,0.0206,?
CN1C/C(=C\c2ccc(N3CCOCC3)cc2)C(=O)/C(=C/c2ccc(N3CCOCC3)cc2)C1,-9.18*,i,-9.3,i,i,i,0.00277*,-0.000702*,0.0169*,0.00558*,0.00754*,?
O=C(NC(=S)NCCC1=CCCCC1)c1ccc(Br)o1,59.4*,i,19.8*,i,33*,i,?,0.0661*,0.0749*,0.0774*,0.077*,0.07*
CCN1C(=O)N/C(=C/c2ccc(C)o2)C1=O,-0.101,i,-10.4,i,i,i,·,·,·,·,·,·
CCOc1cc(CNn2nnnc2N)cc(Cl)c1OCC(=O)NC(C)(C)C,-0.0286,i,-13.1,i,i,i,0.00595,0.00422,0.0292,0.00771,0.0174,0.00999
Cn1c(=O)c(=O)n(C)c2cc(S(=O)(=O)N3CCC(Cc4ccccc4)CC3)ccc21,·,i,-3.0,i,i,i,·,·,·,·,·,·
CC(CCc1ccccc1)NC(=O)/C=C/c1ccc(Cl)cc1 (configuration not stated),-8.08*,i,-12.4,i,i,i,0.00733,0.00559,0.0268,0.00654,0.018,0.00932
